# From ChEMBL document CHEMBL1140307, “Design and synthesis of alpha-aryloxyphenylacetic acid derivatives: a novel class of PPARalpha/gamma dual agonists with potent antihyperglycemic and lipid modulating activity” (J Med Chem, 2005)
# What was measured:
# [1] = molecular target: T1, Peroxisome proliferator-activated receptor alpha (Homo sapiens, UniProt Q07869); assay: In vitro binding affinity for human PPAR alpha
# T1 sequence (Q07869 whole entry): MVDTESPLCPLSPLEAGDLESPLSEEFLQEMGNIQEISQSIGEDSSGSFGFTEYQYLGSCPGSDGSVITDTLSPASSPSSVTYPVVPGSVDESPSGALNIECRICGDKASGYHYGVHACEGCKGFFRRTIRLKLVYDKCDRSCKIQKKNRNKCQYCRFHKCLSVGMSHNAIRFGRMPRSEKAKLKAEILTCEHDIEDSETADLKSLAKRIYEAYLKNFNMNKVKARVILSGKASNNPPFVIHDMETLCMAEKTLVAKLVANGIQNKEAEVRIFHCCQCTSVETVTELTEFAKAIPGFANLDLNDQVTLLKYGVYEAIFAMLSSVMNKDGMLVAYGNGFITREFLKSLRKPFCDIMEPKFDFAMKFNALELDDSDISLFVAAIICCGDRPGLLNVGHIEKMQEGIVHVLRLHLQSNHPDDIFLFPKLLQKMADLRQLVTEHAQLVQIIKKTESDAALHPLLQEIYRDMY
# [2] = molecular target: T1, Peroxisome proliferator-activated receptor alpha; assay: Agonist response against human PPAR alpha in transactivation assay
# [3] = molecular target: T2, Peroxisome proliferator-activated receptor gamma (Homo sapiens, UniProt P37231); assay: Agonist response against human PPAR gamma in transactivation assay; type: functional
# T2 sequence (P37231 whole entry): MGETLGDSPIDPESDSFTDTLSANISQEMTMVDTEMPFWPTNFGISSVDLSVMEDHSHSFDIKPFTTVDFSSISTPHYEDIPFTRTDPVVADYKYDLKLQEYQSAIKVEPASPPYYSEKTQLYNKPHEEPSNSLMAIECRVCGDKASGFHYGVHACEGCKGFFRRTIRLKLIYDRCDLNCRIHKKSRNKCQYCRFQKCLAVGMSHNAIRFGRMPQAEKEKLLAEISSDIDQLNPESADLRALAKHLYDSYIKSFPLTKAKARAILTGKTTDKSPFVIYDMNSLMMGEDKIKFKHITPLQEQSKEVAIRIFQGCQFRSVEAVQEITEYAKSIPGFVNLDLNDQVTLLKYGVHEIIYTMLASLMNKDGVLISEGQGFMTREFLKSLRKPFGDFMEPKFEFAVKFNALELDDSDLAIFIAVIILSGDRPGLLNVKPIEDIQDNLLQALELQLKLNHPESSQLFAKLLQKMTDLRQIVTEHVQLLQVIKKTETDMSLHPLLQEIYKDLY
# [4] = molecular target: T2, Peroxisome proliferator-activated receptor gamma; assay: In vitro binding affinity for human PPAR gamma
# [5] = molecular target: T3, Peroxisome proliferator-activated receptor gamma (Homo sapiens) (UniProt P37231); assay: Maximal activation of human Peroxisome proliferator activated receptor gamma
# T3 sequence (whole entry): T2 sequence (P37231 whole entry)
# Summary of the method: (§1)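 Cell-based transactivation assay using GAL4-PPAR chimeric receptors with a reporter gene carrying a GAL4 response element. The top concentration tested was 3 µM. Values are the mean of three determinations.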
# [6] = molecular target: T4, Peroxisome proliferator-activated receptor alpha (Homo sapiens) (UniProt Q07869); assay: Maximal activation of human Peroxisome proliferator activated receptor alpha; summary of the method: as §1
# T4 sequence (whole entry): T1 sequence (Q07869 whole entry)
# [7] = Area under concentration time curve of compound when administered perorally at a dose of 2 mg/kg to rats; type: ADME, organism-based; design: dose 2 mg/kg, route oral; settings: rat, in vivo, po
# Summary of the method: (§2)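 Male Sprague-Dawley rats (n = 3) and male adult Beagle dogs (n = 4) were fasted overnight. They received either a 2 mg/kg oral gavage dose or a 0.5 mg/kg IV bolus. Blood was drawn into heparin tubes from a femoral arterial cannula (rat) or the jugular vein (dog) at set time points. Plasma was acidified with 0.5 M formate pH 3.0, stored at -70 °C and quantified by LC-MS/MS.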
# Cricetinae gen. sp. [8] = assay: Percentage change in the serum triglyceride upon administration of compound (10 mpk) in hamster; type: functional
# Summary of the method: (§3)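 Male Golden Syrian hamsters were fed normal rodent chow and dosed orally once daily with compound. Serum total cholesterol and triglyceride were measured and expressed as percent change versus vehicle controls.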
# [9] = Oral bioavailability in dog; type: ADME, organism-based, Canis lupus familiaris; settings: in vivo; summary of the method: as §2
# Rattus norvegicus [10] = assay: Effect (150 mg/kg) on PPAR gamma- mediated effects measured as change in body weight in rats; type: functional
# Summary of the method: (§4)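 Male Sprague-Dawley rats (about 200 g, n = 6) were fed rodent chow and gavaged once daily for 2 weeks with compound in 0.5% methylcellulose. Body weight was recorded on days 1, 4, 6, 8, 11 and 14. Rats were euthanized with CO2 24 h after the last dose, and BAT, heart and liver were weighed. Blood was taken by heart puncture for hematocrit. Results are mean ± SD versus vehicle.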
# Rattus norvegicus [11] = assay: Effect (150 mg/kg) on PPAR gamma- mediated effects measured as change in heart weight in rats; type: functional; summary of the method: as §4
# [12] = Oral bioavailability in rat; type: ADME, organism-based; settings: in vivo; summary of the method: as §2
# Rattus norvegicus [13] = assay: Effect (150 mg/kg) on PPAR gamma- mediated effects measured as change in hematocrit weight in rats; type: functional; summary of the method: as §4
# Rattus norvegicus [14] = assay: Effect (150 mg/kg) on PPAR gamma- mediated effects measured as change in liver weight in rats; type: functional; summary of the method: as §4
# [15] = Area under concentration time curve of compound when administered perorally at a dose of 2 mg/kg to dogs; type: ADME, organism-based, Canis lupus familiaris; design: dose 2 mg/kg, route oral; settings: dog, in vivo, po; summary of the method: as §2
# Cricetinae gen. sp. [16] = assay: Percentage change in the serum cholesterol upon administration of compound (10 mpk) in hamster; type: functional; summary of the method: as §3
# Rattus norvegicus [17] = assay: Effect (150 mg/kg) on PPAR gamma- mediated effects measured as change in brown adipose tissue weight in rats; type: functional; summary of the method: as §4
Structure (SMILES),IC50 [1],EC50 [2],EC50 [3],IC50 [4],also measured
CCCc1cc(C(=O)CC)cc(C)c1OC(C(=O)O)c1ccc(C(C)C)cc1 (configuration not stated),160 nM,160 nM,197 nM,260 nM,–
CCCc1cc(C(=O)CC)cc(CCC)c1O[C@H](C(=O)O)c1ccc(CC)cc1,64 nM,76 nM,480 nM,210 nM,–
CCCc1cc(C(=O)C(C)C)cc(CCC)c1OC(C(=O)O)c1ccccc1 (configuration not stated),160 nM,250 nM,–,3160 nM,–
CCCc1cc2c(=O)n(C(C)C)oc2c(CCC)c1O[C@H](C(=O)O)c1ccc(C(C)C)cc1,230 nM,270 nM,430 nM,160 nM,–
CCCc1cc(C(=O)CC)cc(CCC)c1O[C@H](C(=O)O)c1ccc(CC(C)C)cc1,58 nM,39 nM,180 nM,220 nM,Maximal activation [5]: 66%; Maximal activation [6]: 807%
CCCc1cc2c(oc(=O)n2CC(F)(F)F)c(CCC)c1O[C@H](C(=O)O)c1ccc(C(C)C)cc1,100 nM,310 nM,140 nM,110 nM,–
CCC(=O)c1cc(C(C)CC)c(OC(C(=O)O)c2ccccc2)c(C(C)CC)c1 (configuration not stated),6120 nM,–,–,> 50000 nM,–
CCCc1cc(C(=O)CC)cc(CCC)c1O[C@@H](C(=O)O)c1ccc(C(C)C)cc1,3900 nM,–,–,2980 nM,–
CCCc1cc2c(oc(=O)n2C)c(CCC)c1O[C@H](C(=O)O)c1ccc(C(C)C)cc1,393 nM,–,640 nM,85 nM,–
CCC(=O)c1cc(C)c(OC(C(=O)O)c2ccccc2)c(C)c1 (configuration not stated),3000 nM,–,–,> 50000 nM,–
CCCc1cc2c(oc(=O)n2CC)c(CCC)c1O[C@H](C(=O)O)c1ccc(Cl)cc1,260 nM,–,–,220 nM,–
CCCc1cc2c(=O)n(C(C)C)oc2c(CCC)c1O[C@H](C(=O)O)c1ccc(CC(C)C)cc1,790 nM,–,370 nM,260 nM,–
CCCc1cc(C(=O)C(C)(C)C)cc(CCC)c1OC(C(=O)O)c1ccccc1 (configuration not stated),130 nM,160 nM,–,2700 nM,–
CCCc1cc2c(=O)n(C3CCCCC3)oc2c(CCC)c1O[C@H](C(=O)O)c1ccc(C(C)C)cc1,> 15000 nM,–,–,440 nM,–
CCCc1cc(C(=O)c2ccccc2)cc(CCC)c1OC(C(=O)O)c1ccccc1 (configuration not stated),800 nM,–,–,4680 nM,–
CCCc1cc(C(=O)CC)cc(CCC)c1O[C@H](C(=O)O)c1ccc(OC(C)C)cc1,43 nM,110 nM,–,200 nM,–
CCCc1cc2c(oc(=O)n2CC)c(CCC)c1O[C@H](C(=O)O)c1ccc(C(C)C)cc1,74 nM,290 nM,120 nM,99 nM,AUC [7]: 127 µM·h; Change (Cricetinae gen. sp. [8]): -6%; bioavailability [9]: 35%; Body weight (Rattus norvegicus [10]): 283 g; Heart weight (Rattus norvegicus [11]): 1.1 g; bioavailability [12]: 72%; Hematocrit (Rattus norvegicus [13]): 45.6%; Liver weight (Rattus norvegicus [14]): 22.4 g; AUC [15]: 9.1 µM·h; Change (Cricetinae gen. sp. [16]): -25%; BAT (Rattus norvegicus [17]): 0.24 g
CCCc1cc(C(=O)CC)cc(CCC)c1NC(C(=O)O)c1ccc(C(C)C)cc1 (configuration not stated),> 50000 nM,–,–,> 50000 nM,–
CCCc1cc2c(oc(=O)n2C(C)C)c(CCC)c1O[C@H](C(=O)O)c1ccccc1,550 nM,–,–,1790 nM,–
CCCc1cc(C(=O)CC)cc(CCC)c1CC(C(=O)O)c1ccc(C(C)C)cc1 (configuration not stated),> 15000 nM,–,–,> 50000 nM,–
CCCc1cc2c(=O)n(C)oc2c(CCC)c1O[C@H](C(=O)O)c1ccccc1,850 nM,670 nM,390 nM,3800 nM,–
CCCc1cc(C(=O)CC)cc(Cl)c1O[C@H](C(=O)O)c1ccc(C(C)C)cc1,260 nM,260 nM,360 nM,220 nM,–
CCCc1c(O[C@H](C(=O)O)c2ccc(C(C)C)cc2)c(Cl)cc2c1oc(=O)n2CC,1410 nM,–,360 nM,520 nM,–
CCC(=O)c1ccc(OC(C(=O)O)c2ccccc2)cc1 (configuration not stated),> 50000 nM,–,–,> 50000 nM,–
CN(CCOc1ccc(CC2SC(=O)NC2=O)cc1)c1ccccn1 (configuration not stated) [ROSIGLITAZONE],–,–,–,–,Body weight (Rattus norvegicus [10]): 322 g; Heart weight (Rattus norvegicus [11]): 1.46 g; Hematocrit (Rattus norvegicus [13]): 41.3%; Liver weight (Rattus norvegicus [14]): 16.6 g; BAT (Rattus norvegicus [17]): 1.03 g
CCCc1cc(C(=O)CC)cc(CCC)c1O[C@H](C(=O)O)c1ccc(C(F)(F)F)cc1,89 nM,250 nM,–,210 nM,–
CCCc1cc2c(oc(=O)n2CCC)c(CCC)c1O[C@H](C(=O)O)c1ccc(C(C)C)cc1,150 nM,–,120 nM,87 nM,–
CCCc1cc(C(=O)CC)cc(CCC)c1OC(C(=O)O)c1ccccc1 (configuration not stated),51 nM,100 nM,–,2760 nM,–
CCC(=O)c1cc(Cl)c(OC(C(=O)O)c2ccccc2)c(Cl)c1 (configuration not stated),1600 nM,–,–,> 50000 nM,–
CCCc1cc2c(oc(=O)n2CC2CC2)c(CCC)c1O[C@H](C(=O)O)c1ccc(C(C)C)cc1,130 nM,–,330 nM,120 nM,–
